Experimental data pooled from the literature.
Lines come from different studies, so protocols differ.
Target: Mitogen-activated protein kinase 8 (MAPK8, Homo sapiens, UniProt P45983)

| Compound | assay | setting | remaining binding |
| --- | --- | --- | --- |
| C[C@H](c1ccc(F)cc1)N(Cc1cccc(C(=O)O)c1)C(=O)c1cnc2ccccc2c1 | cell-free assay, competition with immobilised ligand | 1 µM | 100% |
| COc1cnc(Nc2cccc(S(N)(=O)=O)c2)nc1N1CCN(c2ccccc2)CC1 | binding, competition with immobilised ligand | 1 µM | 87% |
| O=C(NCCCN1CCOCC1)c1ccc(Nc2nccc(-c3cc4ccccc4s3)n2)cc1 | binding, competition with immobilised ligand | 1 µM | 9.8% |
| CCN1CCN(Cc2ccc(C(=O)Nc3ccc(C)c(Oc4ccc5c(c4)CC(=O)N5)c3)cc2C(F)(F)F)CC1 | binding, competition with immobilised ligand | 1 µM | 82% |
| CC(=O)N1CCC(c2ccc(C(=O)NC(=N)N)cc2C(F)(F)F)CC1 | cell-free assay, competition with immobilised ligand | 1 µM | 73% |
| COc1ccnn2ncc(-c3ccnc(N(C)C)n3)c12 | binding | 1 µM | 75% |
| O=C(c1ccc(Nc2ncc(Cl)c(-c3ccc(Cl)s3)n2)cc1)N1CCC(N2CCCC2)CC1 | binding, competition with immobilised ligand | 1 µM | 0.3% |
| Cc1c[nH]c2nccc(Oc3c(F)cc(Nc4cc(Cl)nc(N)n4)cc3F)c12 | cell-free assay, competition with immobilised ligand | 0.1 µM | 80% |
| F[C@@H]1CCN(c2nccc(-c3cnn4ncccc34)n2)C1 | binding | 1 µM | 89% |
| Cc1c(NC(=O)c2cc(C(N)=O)nc3cc(F)ccc23)c(C(F)(F)F)nn1Cc1ccc(C(C)(C)C)cc1 | cell-free assay, competition with immobilised ligand | 1 µM | 100% |
| c1cnn2ncc(-c3ccnc(N4CCC45COC5)n3)c2c1 | binding, competition with immobilised ligand | 1 µM | 26% |
| Nc1c(C(=O)NCc2ccc(C(=O)NCCCC3CCCCC3)cc2)cnn1-c1ccccc1 | cell-free assay, competition with immobilised ligand | 0.1 µM | 100% |
| CC1CCCN1c1nccc(-c2cnn3ncccc23)n1 (stereo not drawn) | binding, competition with immobilised ligand | 1 µM | 94% |
| CC(C)(C)c1ccc(-c2nc(CBr)nn2-c2cccc(O)c2)cc1 | cell-free assay, competition with immobilised ligand | 10 µM | 73% |
| C[C@@H]1CN(c2ccc3ncc(-c4ccc5[nH]nc(C6CC6)c5c4)n3n2)C[C@H](C)O1 | binding, competition with immobilised ligand | 50 nM | 80% |
| N[C@@H]1CCN(c2nccc(-c3cnn4ncccc34)n2)C1 | binding | 1 µM | 27% |
| NS(=O)(=O)c1cc(NC(=O)Cc2ccccc2)ccc1Oc1cccc(Cl)c1 | cell-free assay, competition with immobilised ligand | 1 µM | 69% |
| O=C(Nc1c[nH]nc1C(=O)NC1CCNCC1)c1cc(F)cc(F)c1 | binding, competition with immobilised ligand | 1 µM | 65% |
| C[C@@H]1CCN(c2nccc(-c3cnn4ncccc34)n2)C1 | binding, competition with immobilised ligand | 1 µM | 23% |
| C[C@H](c1ccnc(Nc2nc3ccc(-c4cc(N(C)C)ncn4)cc3[nH]2)c1)N1CCN(C(=O)CC(F)(F)F)CC1 | cell-free assay, competition with immobilised ligand | 0.1 µM | 98% |
| Cc1cnn2ncc(-c3ccnc(N(C)C)n3)c2c1 | binding | 1 µM | 67% |
| Cc1cnc(Nc2ccc(C(=O)N3CCC(N4CCCC4)CC3)cc2)nc1-c1cc2ccccc2s1 | binding, competition with immobilised ligand | 1 µM | 4.5% |
| N#Cc1ccccc1CSc1nnc2c(n1)[nH]c1ccccc12 | binding, competition with immobilised ligand | 10 µM | 96% |
| COc1ncc2cc3ccccc3nc2c1C#N | cell-free assay, competition with immobilised ligand | 5 µM | 100% |
